pKi: −log10 of the molar value. Activity calls are given as the source filed them. The rule behind the calls is not given here.
Columns and labels:
Assay type in all cases: cell-based
[1] = molecular target: T1, Amino acid transporter (Rattus norvegicus) (UniProt Q9Z1J7); assay: Inhibition of rat ASCT2 expressed in HEK293 cells assessed as inhibition of L-alanine/Na+ exchange by measuring reduction in SCN anion inward current at 1 mM in presence of NaCl and NaSCN by whole cell patch-clamp method
T1 sequence (whole entry): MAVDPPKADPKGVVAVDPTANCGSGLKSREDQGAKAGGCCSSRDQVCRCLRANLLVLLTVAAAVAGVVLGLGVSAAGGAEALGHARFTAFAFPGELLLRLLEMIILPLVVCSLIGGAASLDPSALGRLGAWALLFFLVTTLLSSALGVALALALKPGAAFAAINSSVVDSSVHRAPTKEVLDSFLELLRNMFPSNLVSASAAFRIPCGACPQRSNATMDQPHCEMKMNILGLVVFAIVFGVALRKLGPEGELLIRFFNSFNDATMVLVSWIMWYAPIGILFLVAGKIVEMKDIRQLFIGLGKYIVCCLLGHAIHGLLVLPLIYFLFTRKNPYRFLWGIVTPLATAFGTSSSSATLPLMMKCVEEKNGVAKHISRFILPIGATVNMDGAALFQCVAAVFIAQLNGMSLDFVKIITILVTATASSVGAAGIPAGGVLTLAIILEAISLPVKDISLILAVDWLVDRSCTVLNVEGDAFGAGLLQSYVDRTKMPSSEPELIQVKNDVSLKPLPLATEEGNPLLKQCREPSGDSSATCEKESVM
How it was run: (§1)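 Rat ASCT2 transiently transfected into HEK293T cells (no detectable endogenous ASCT2); whole-cell recording at 0 mV with 140 mM external NaCl, 135 mM internal NaSCN, 10 mM internal alanine. Compound applied at 1 mM; current expressed relative to saturating alanine response, saturating current calculated as I/Imax = c/(c+Km). Outward current taken as inhibition of leak anion conductance.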

[2] = molecular target: T1, Amino acid transporter (Rattus norvegicus); assay: Inhibition of rat ASCT2 expressed in HEK293 cells assessed as outward current by measuring reduction in SCN anion inward current at 1 mM in presence of NaCl and NaSCN by whole cell patch-clamp method; how it was run: as §1
Amino acid transporter = molecular target: T2, Amino acid transporter (Rattus norvegicus, UniProt Q9Z1J7); assay: Inhibition of rat ASCT2 expressed in HEK293 cells assessed as inhibition of L-alanine/Na+ exchange by measuring reduction in SCN anion inward current in presence of NaCl and NaSCN by whole cell patch-clamp method; settings: read-out: Ki(app)
T2 sequence (Q9Z1J7 whole entry): T1 sequence (whole entry)

| Imax [1] | inhibition [2] | pKi (Amino acid transporter) | SMILES |
| --- | --- | --- | --- |
| 43% | Active | – | O=C(O)C1C[C@@H](Cc2cccc(C(F)(F)F)c2)CN1 (single isomer, unassigned) |
| 49% | Active | 3.66 | O=C(O)C1C[C@@H](Cc2ccccc2C(F)(F)F)CN1 (single isomer, unassigned) |
| 57% | Active | 3.72 | O=C(O)C1C[C@@H](Cc2ccc(F)cc2)CN1 (single isomer, unassigned) |
| 51% | Active | 4.14 | O=C(O)C1C[C@@H](Cc2ccc(F)c(F)c2)CN1 (single isomer, unassigned) |
| 47% | Active | – | O=C(O)C1C[C@@H](Cc2ccc(C(F)(F)F)cc2)CN1 (single isomer, unassigned) |
| 52% | – | 2.70 | O=C(O)C1C[C@@H](Cc2ccccc2)CN1 (single isomer, unassigned) |
| 67% | Active | 3.75 | O=C(O)C1C[C@@H](Cc2cccc(F)c2)CN1 (single isomer, unassigned) |

Further lines, the compound ahead of its results:

| SMILES | Imax [1] | inhibition [2] | pKi (Amino acid transporter) |
| --- | --- | --- | --- |
| O=C(O)[C@@H]1C[C@@H](Cc2ccc(-c3ccccc3)cc2)CN1 | 57% | Active | 5.52 |
| O=C(O)C1C[C@@H](Cc2ccccc2F)CN1 (single isomer, unassigned) | 61% | Active | 4.06 to 4.08 |
| O=C(O)[C@@H]1C[C@@H](Cc2ccc(Cl)cc2Cl)CN1 | 56% | Active | 4.52 |
| O=C(O)C1C[C@@H](Cc2ccccc2Br)CN1 (single isomer, unassigned) | 55% | Active | – |
| O=C(O)C1C[C@@H](Cc2ccccc2Cl)CN1 (single isomer, unassigned) | 46% | Active | 3.71 |
| O=C(O)C1C[C@@H](Cc2ccccc2[N+](=O)[O-])CN1 (single isomer, unassigned) | 61% | Active | – |
| Cc1ccccc1C[C@H]1CNC(C(=O)O)C1 (single isomer, unassigned) | 59% | Active | 4.42 |
